The subject of experiment [1] is HCT-116. Put plainly: Cytotoxicity against multidrug-resistant human HCT116 cells by thymidine incorporation assay. The format is functional, cell-based. Put shortly: (§1)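 Cells (3000/well) were plated in IMDM (HCT-116), RPMI 1640 (HCT-15) or MEM (WS-1), each with L-glutamine, 10% FBS and 0.1% penicillin-streptomycin. Compounds in DMSO (1% in all wells) were added after about 6 h and left for 72 h, with 3H-thymidine pulsed for the last 16 h. Uptake was scintillation-counted against DMSO controls. IC50 came from four-concentration curves, three experiments in quadruplicate.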
(Incorporation of labelled thymidine or its analogues reports DNA synthesis.)

Experiment [2] deals with HCT-15. Put plainly: Cytotoxicity against multidrug-resistant human HCT15 cells by thymidine incorporation assay. The format is functional, cell-based. The procedure, abridged: as §1
The subject of experiment [3] is HCT-116. Put plainly: Cytotoxicity against multidrug-resistant human HCT116 cells at 1 uM by thymidine incorporation assay. The experiment is classed as functional. Put shortly: (§2)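 HCT-116 cells were grown in IMDM and HCT-15 in RPMI 1640, each with L-glutamine, 10% FBS and penicillin-streptomycin, at 3000 cells/well. Compound was applied at 1 µM in 1% DMSO for 72 h total, with 3H-thymidine added for the final 16 h. Percent growth inhibition versus DMSO controls was scintillation-counted, averaging three wells in each of three assays.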

The subject of experiment [4] is HCT-15. Put plainly: Cytotoxicity against multidrug-resistant human HCT15 cells at 1 uM by thymidine incorporation assay. The format is functional. The procedure, abridged: as §2
Experiment [5] is described as follows: Cytotoxicity against human WS1 cells by thymidine incorporation assay. The experiment is classed as cell-based. Put shortly: as §1

Structures are written as SMILES. Square brackets hold non-standard residues; d marks the D form. Peptide text beside a SMILES is read from it. * marks the point of attachment. dNMeF = CN[C@H](Cc1ccccc1)C(=O)O; Cbz = O=C(OCc1ccccc1)*

Broadly, the IC50 is the concentration at which inhibition is half-maximal. What is called inhibition is the drop in the measured response relative to a control, in per cent. A high value points to a response far below the control. Take `CC(C)C[C@@H]1NC(=O)[C@H](Cc2ccccc2)NC(=O)[C@H](CC(C)C)NC(=O)[C@@H](C(C)C)NC(=O)[C@H](CC(C)C)NC1=O` (HELM PEPTIDE1{F.L.L.[dV].L}$PEPTIDE1,PEPTIDE1,1:R1-5:R2$$$V2.0): the IC50 is 1.3 µM with HCT-116 [1], 0.8 µM with HCT-15 [2] and 20 µM in experiment [5]. In addition, the inhibition at 1 µM in the experiment on HCT-116 [3] and with HCT-15 [4] was 48% throughout.
Turning to `CC(C)C[C@@H]1NC(=O)[C@H](Cc2ccccc2)NC(=O)[C@H](CC(C)C)N(C)C(=O)[C@H](C(C)C)NC(=O)[C@H](CC(C)C)NC1=O` (HELM PEPTIDE1{F.L.L.V.[meL]}$PEPTIDE1,PEPTIDE1,1:R1-5:R2$$$V2.0), the IC50 in the experiment on HCT-116 [1] and in the experiment with HCT-15 [2] was more than 50 µM in each case. Further, the inhibition at 1 µM in the experiment with HCT-116 [3] was 20%; in the experiment with HCT-15 [4], 3%.
As to `CC(C)C[C@@H]1NC(=O)[C@H](Cc2ccccc2)NC(=O)[C@H](CC(C)C)NC(=O)[C@H](C(C)C)NC(=O)[C@H](CCCCNC(=O)OCc2ccccc2)NC1=O` (cyclo(FLK(Cbz)VL)), the inhibition at 1 µM turned out to be 46% in the experiment on HCT-116 [3] and 41% with HCT-15 [4].
Consider `CC(C)C[C@@H]1NC(=O)[C@H](CC(C)C)N(C)C(=O)[C@H](Cc2ccccc2)NC(=O)[C@H](CC(C)C)N(C)C(=O)[C@H](C(C)C)NC1=O` (HELM PEPTIDE1{F.[meL].L.V.[meL]}$PEPTIDE1,PEPTIDE1,1:R1-5:R2$$$V2.0), for which the inhibition at 1 µM in the experiment with HCT-116 [3] was 20%; in the experiment on HCT-15 [4], 0%.
The corresponding values for `CC(C)C[C@@H]1NC(=O)[C@H](Cc2ccccc2)NC(=O)[C@H](CC(C)C)NC(=O)[C@H](C(C)C)NC(=O)[C@@H](CC(C)C)NC1=O` (HELM PEPTIDE1{F.L.[dL].V.L}$PEPTIDE1,PEPTIDE1,1:R1-5:R2$$$V2.0) are 0% and 15%.
Consider `CC(C)C[C@@H]1NC(=O)[C@H](CC(C)C)NC(=O)[C@@H](Cc2ccccc2)NC(=O)[C@H](CC(C)C)NC(=O)[C@H](C(C)C)NC1=O` (HELM PEPTIDE1{L.L.V.L.[dF]}$PEPTIDE1,PEPTIDE1,1:R1-5:R2$$$V2.0), for which the IC50 with HCT-116 [1] and in the experiment with HCT-15 [2] was more than 50 µM throughout. Also, the inhibition at 1 µM was 30% with HCT-116 [3] and 26% in the experiment with HCT-15 [4].
Consider `CC(C)C[C@@H]1NC(=O)[C@H](C(C)C)NC(=O)[C@H](CC(C)C)N(C)C(=O)[C@@H](CC(C)C)NC(=O)[C@H](Cc2ccccc2)NC1=O` (HELM PEPTIDE1{F.[dL].[meL].V.L}$PEPTIDE1,PEPTIDE1,1:R1-5:R2$$$V2.0), for which the inhibition at 1 µM worked out at 23% with HCT-116 [3] and 30% in the experiment on HCT-15 [4].
As to `CC(C)C[C@@H]1NC(=O)[C@H](Cc2ccccc2)NC(=O)[C@@H](CC(C)C)NC(=O)[C@H](C(C)C)NC(=O)[C@H](CC(C)C)NC1=O` (HELM PEPTIDE1{F.L.L.V.[dL]}$PEPTIDE1,PEPTIDE1,1:R1-5:R2$$$V2.0), the IC50 in the experiment with HCT-116 [1] and with HCT-15 [2] was more than 50 µM in each case. Besides, the inhibition at 1 µM with HCT-116 [3] was found to be 18%; with HCT-15 [4], 10%.
As to `CC(C)C[C@@H]1NC(=O)[C@H](CC(C)C)NC(=O)[C@@H](Cc2ccccc2)NC(=O)[C@@H](CC(C)C)NC(=O)[C@@H](C(C)C)NC1=O` (HELM PEPTIDE1{L.L.[dV].[dL].[dF]}$PEPTIDE1,PEPTIDE1,1:R1-5:R2$$$V2.0), the inhibition at 1 µM in the experiment with HCT-116 [3] stood at 44%; with HCT-15 [4], 35%.
On the same counts, the results for `CC(C)C[C@@H]1NC(=O)[C@H](Cc2ccccc2)NC(=O)[C@@H](Cc2ccccc2)N(C)C(=O)[C@H](C(C)C)NC(=O)[C@H](CCCCNC(=O)OCc2ccccc2)NC1=O` (cyclo(FLK(Cbz)V[dNMeF])) are 38% and 14%.
As to `CC(C)C[C@@H]1NC(=O)[C@H](Cc2ccccc2)NC(=O)[C@H](CC(C)C)NC(=O)[C@H](C(C)C)N(C)C(=O)[C@H](CC(C)C)NC1=O` (HELM PEPTIDE1{F.L.L.[meV].L}$PEPTIDE1,PEPTIDE1,1:R1-5:R2$$$V2.0), the inhibition at 1 µM in the experiment on HCT-116 [3] came to 6%; in the experiment on HCT-15 [4], 23%.
The corresponding values for `CC(C)C[C@@H]1NC(=O)[C@H](C(C)C)NC(=O)[C@@H](CC(C)C)NC(=O)[C@@H](CC(C)C)NC(=O)[C@H](Cc2ccccc2)NC1=O` (HELM PEPTIDE1{F.[dL].[dL].V.L}$PEPTIDE1,PEPTIDE1,1:R1-5:R2$$$V2.0) are 28% and 40%.
Regarding `CC(C)C[C@@H]1NC(=O)[C@H](Cc2ccccc2)NC(=O)[C@@H](CC(C)C)N(C)C(=O)[C@@H](C(C)C)N(C)C(=O)[C@H](CC(C)C)NC1=O` (HELM PEPTIDE1{F.L.L.[CC(C)[C@H](C(=O)[*:2])N(C)[*:1]].[CC(C)C[C@H](C(=O)[*:2])N(C)[*:1]]}$PEPTIDE1,PEPTIDE1,1:R1-5:R2$$$V2.0), the values for the inhibition at 1 µM in the experiment on HCT-116 [3] and with HCT-15 [4] were 30% and 7%, respectively.
The corresponding values for `CC(C)C[C@@H]1NC(=O)[C@H](Cc2ccccc2)NC(=O)[C@H](CC(C)C)NC(=O)[C@@H](C(C)C)NC(=O)[C@H](CCCCN)NC1=O` (HELM PEPTIDE1{F.L.K.[dV].L}$PEPTIDE1,PEPTIDE1,1:R1-5:R2$$$V2.0) are 11% and 18%.
Turning to `CC(C)C[C@@H]1NC(=O)[C@H](Cc2ccccc2)NC(=O)[C@@H](CC(C)C)NC(=O)[C@@H](C(C)C)NC(=O)[C@H](CC(C)C)NC1=O` (HELM PEPTIDE1{F.L.L.[dV].[dL]}$PEPTIDE1,PEPTIDE1,1:R1-5:R2$$$V2.0), the inhibition at 1 µM in the experiment with HCT-116 [3] came to 34%; with HCT-15 [4], 17%.
As for `CC(C)C[C@@H]1NC(=O)[C@H](Cc2ccccc2)NC(=O)[C@@H](CC(C)C)N(C)C(=O)[C@H](C(C)C)NC(=O)[C@H](CC(C)C)NC1=O` (HELM PEPTIDE1{F.L.L.V.[CC(C)C[C@H](C(=O)[*:2])N(C)[*:1]]}$PEPTIDE1,PEPTIDE1,1:R1-5:R2$$$V2.0), the IC50 in the experiment on HCT-116 [1] and with HCT-15 [2] was more than 50 µM in each case. Besides, the inhibition at 1 µM turned out to be 25% with HCT-116 [3] and 33% in the experiment on HCT-15 [4].
Take `CC(C)[C@@H]1NC(=O)[C@H](Cc2ccccc2)NC(=O)[C@@H](CO)NC(=O)[C@H](C(C)C)NC(=O)[C@H](C(C)C)NC1=O` (HELM PEPTIDE1{F.V.V.V.[dS]}$PEPTIDE1,PEPTIDE1,1:R1-5:R2$$$V2.0): the inhibition at 1 µM came out at 0% with HCT-116 [3] and 18% in the experiment on HCT-15 [4].
On the same counts, the results for `CC(C)C[C@@H]1NC(=O)[C@H](Cc2ccccc2)NC(=O)[C@@H](CO)NC(=O)[C@H](C(C)C)NC(=O)[C@H](CC(C)C)NC1=O` (HELM PEPTIDE1{F.L.L.V.[dS]}$PEPTIDE1,PEPTIDE1,1:R1-5:R2$$$V2.0) are 37% and 3%.
In the case of `CC(C)C[C@@H]1NC(=O)[C@H](CC(C)C)NC(=O)[C@H](Cc2ccccc2)N(C)C(=O)[C@H](CC(C)C)NC(=O)[C@H](C(C)C)NC1=O` (HELM PEPTIDE1{[meF].L.L.V.L}$PEPTIDE1,PEPTIDE1,1:R1-5:R2$$$V2.0), the IC50 with HCT-116 [1] and in the experiment with HCT-15 [2] was more than 50 µM in each case. Moreover, the figures for the inhibition at 1 µM in the experiment with HCT-116 [3] and in the experiment with HCT-15 [4] were 2% and 18%, respectively.
For `CC(C)C[C@H]1NC(=O)[C@@H](Cc2ccccc2)NC(=O)[C@@H](CC(C)C)NC(=O)[C@@H](C(C)C)NC(=O)[C@@H](CC(C)C)NC1=O` (HELM PEPTIDE1{[dF].[dL].[dL].[dV].[dL]}$PEPTIDE1,PEPTIDE1,1:R1-5:R2$$$V2.0), the inhibition at 1 µM in the experiment on HCT-116 [3] is 27%; with HCT-15 [4] it was 15%.
For the molecule `CC(C)C[C@@H]1NC(=O)[C@H](Cc2ccccc2)NC(=O)[C@H](CC(C)C)N(C)C(=O)[C@H](C(C)C)N(C)C(=O)[C@H](CC(C)C)NC1=O` (HELM PEPTIDE1{F.L.L.[meV].[meL]}$PEPTIDE1,PEPTIDE1,1:R1-5:R2$$$V2.0), the values for the inhibition at 1 µM in the experiment on HCT-116 [3] and in the experiment with HCT-15 [4] were 10% and 0%, respectively.
The corresponding values for `CC[C@H]1NC(=O)[C@H](CC(C)C)NC(=O)[C@H](CC(C)C)NC(=O)[C@H](Cc2ccccc2)NC(=O)[C@H](CC(C)C)NC1=O` (HELM PEPTIDE1{F.L.L.[CC[C@@H](N[*:1])C(=O)[*:2]].L}$PEPTIDE1,PEPTIDE1,1:R1-5:R2$$$V2.0) are 17% and 20%.
The corresponding values for `CC(C)C[C@@H]1NC(=O)[C@H](Cc2ccccc2)NC(=O)[C@H](CC(C)C)NC(=O)[C@@H](CO)NC(=O)[C@H](CC(C)C)NC1=O` (HELM PEPTIDE1{F.L.L.[dS].L}$PEPTIDE1,PEPTIDE1,1:R1-5:R2$$$V2.0) are 0% and 11%.
In the case of `Nc1ccn([C@@H]2O[C@H](CO)[C@@H](O)C2(F)F)c(=O)n1` [GEMCITABINE], the IC50 amounted to 14.3 µM in the experiment with HCT-116 [1], 11.8 µM in the experiment with HCT-15 [2] and 200 µM in experiment [5].
For the molecule `CC(C)C[C@@H]1NC(=O)[C@@H](CC(C)C)NC(=O)[C@H](Cc2ccccc2)NC(=O)[C@H](CC(C)C)NC(=O)[C@@H](C(C)C)NC1=O` (HELM PEPTIDE1{F.[dL].L.[dV].L}$PEPTIDE1,PEPTIDE1,1:R1-5:R2$$$V2.0), the inhibition at 1 µM turned out to be 16% with HCT-116 [3] and 20% in the experiment on HCT-15 [4].
The corresponding values for `CC(C)[C@@H]1NC(=O)[C@H](Cc2ccccc2)NC(=O)[C@H](C(C)C)NC(=O)[C@@H](CO)NC(=O)[C@H](C(C)C)NC1=O` (HELM PEPTIDE1{F.V.V.[dS].V}$PEPTIDE1,PEPTIDE1,1:R1-5:R2$$$V2.0) are 18% and 13%.

The record behind these values is ChEMBL document CHEMBL1140733, “Comprehensive study of sansalvamide A derivatives and their structure-activity relationships against drug-resistant colon cancer cell lines” (J Med Chem, 2008).
